Data reported in paper PMC6448596 (Cell reports, 2019).

How the values were obtained:
HL60 cells = assay: Proliferation assay; assay type: cell-based; conditions: Homo sapiens, HL-60, 72 h
Procedure, shortened: (§1)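 CellTiter-Glo, 5,000 cells/well. Cells received 0.1% DMSO or at least five two-fold dilutions of test compound (top 50 μM, final DMSO 0.1%), in triplicate wells and ≥2 biological replicates, for 72 h at 37°C. Reagent was added after equilibration to RT, with 30 min dark incubation before luminescence. Signals were normalized to DMSO wells and GI50 obtained by curve fitting. Curve error bars are SEM.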

K562 cells = assay: Proliferation assay; assay type: cell-based; conditions: Homo sapiens, K562, 72 h
Procedure, shortened: as §1

THP-1 cells = assay: Proliferation assay; assay type: cell-based; conditions: Homo sapiens, THP-1, 72 h
Procedure, shortened: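 THP-1 cells were grown in RPMI-1640 with 0.05 mM 2-mercaptoethanol and 10% FBS. Cells were plated 5,000/well with ≥5 two-fold dilutions of test compound (top 50 μM, 0.1% DMSO final), in triplicate wells with ≥2 biological replicates.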

HEL cells = assay: Proliferation assay; assay type: cell-based; conditions: Homo sapiens, 72 h
Procedure, shortened: as §1

NOMO-1 cells = assay: Proliferation assay; assay type: cell-based; conditions: Homo sapiens, NOMO-1, 72 h
Procedure, shortened: as §1

SET-2 cells = assay: Proliferation assay; assay type: cell-based; conditions: Homo sapiens, SET-2, 72 h
Procedure, shortened: as §1

MA93 cells = assay: Proliferation assay; assay type: cell-based; conditions: Homo sapiens, 72 h
Procedure, shortened: (§2)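 CellTiter-Glo at 2,000 cells/well. MA93 Ras and MA93 FLT3/ITD were maintained in IMDM/20% FBS. Parental MA93 received IMDM/20% FBS plus 10 ng/mL human SCF, TPO, FLT3L, IL3 and IL6. Dosing used ≥5 two-fold dilutions from 50 μM top, 0.1% DMSO final, in triplicate wells with ≥2 biological replicates. Plates ran 72 h at 37°C, followed by 30 min reagent incubation at RT in the dark. GI50 came from DMSO-normalized luminescence.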

MA93 FLT3-ITD cells = assay: Proliferation assay; assay type: cell-based; conditions: Homo sapiens, 72 h
Procedure, shortened: as §2

MA93 Ras cells = assay: Proliferation assay; assay type: cell-based; conditions: Homo sapiens, MA9.3RAS, 72 h
Procedure, shortened: as §2

RN2 cells = assay: Proliferation assay; assay type: cell-based, murine; conditions: Mus musculus, 72 h
Procedure, shortened: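 Murine RN2 cells were seeded at 2,500/well and exposed to ≥5 two-fold dilutions (top 50 μM, 0.1% DMSO final) in triplicate wells, with ≥2 biological replicates, for 72 h. MTS reagent was added for 1.25 h at 37°C and absorbance read at 490 nm. Values were normalized to DMSO wells and GI50 fitted. Error bars are SEM.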

[1] = tested on: gene body transcription in MV4:11 cells; assay: PRO-Seq; assay type: cell-based, human; conditions: MV4:11, 36 μM, 15, 30 or 60 min
Procedure, shortened: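 30 million MV4:11 cells were harvested 15, 30 or 60 min after test compound; 0.1% DMSO for 60 min was the reference. Cells were swollen on ice, lysed with 0.1% Triton/10% glycerol and Dounce-homogenized. Nuclei were stored at −80°C in 40% glycerol freezing buffer (2 × 10^7 nuclei/100 μl) and used for nuclear run-on. Beads were washed in high/medium/low salt; RNA was TRIzol-extracted.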

WDR5 [2] = biological target: T1, WDR5 (Homo sapiens, UniProt P61964); assay: ChIP-PCR of WDR5 binding; assay type: cell-based; conditions: MV4:11, 36 μM, 4 h
Procedure, shortened: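 MV4:11 cells were treated 4 h with 36 μM test compound, its negative control or DMSO. They were cross-linked in 0.75–1% formaldehyde for 10 min at RT and quenched with 125 mM glycine. Cells were lysed in SDS/Triton formaldehyde lysis buffer. Chromatin from 6 million cells was used per IP, with anti-WDR5 (D9E1I) or IgG, followed by low-salt, high-salt, LiCl and TE washes. Signal is % input, biological triplicate, SEM.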

WDR5 [3] = biological target: T1, WDR5; assay: Subcellular fractionation, WDR5 western blot; assay type: cell-based; conditions: MV4:11, 36 μM, 4 h
WDR5 [4] = biological target: T1, WDR5; assay: 10-mer-Thr-FAM peptide TR-FRET competition assay; assay type: binding; conditions: relative to C3
MV4:11 cells = assay: Proliferation assay; assay type: cell-based, human; conditions: Homo sapiens, MV4-11, 72 h, MV4:11, 3 days, mean with SEM
Procedure, shortened: as §1

Molm13 cells = assay: Proliferation assay; assay type: cell-based; conditions: Homo sapiens, MOLM-13, 72 h
Procedure, shortened: as §1

MONO-Mac-6 cells = assay: Proliferation assay; assay type: cell-based; conditions: Homo sapiens, MONO-MAC-6, 72 h
Procedure, shortened: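 MONO-MAC-6 cells were maintained in RPMI with 10% FBS, non-essential amino acids and OPI supplement. CellTiter-Glo used 5,000 cells/well and ≥5 two-fold dilutions from 50 μM (0.1% DMSO final), in triplicate wells with ≥2 biological replicates, over 72 h at 37°C.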

GDM-1 cells = assay: Proliferation assay; assay type: cell-based; conditions: Homo sapiens, GDM-1, 72 h
Procedure, shortened: as §1

[5] = tested on: gene expression in MV4:11 cells; assay: RNA-Seq; assay type: cell-based, human; conditions: MV4:11, 2 μM, 3 days
WDR5 [6] = biological target: T1, WDR5; assay: ChIP-Seq of WDR5; assay type: cell-based; conditions: MV4:11, 2 μM, 4 h
Procedure, shortened: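 MV4:11 cells at 10^6/ml were treated 4 h with 2 μM test compound, negative control or 0.1% DMSO. Cells were concentrated to 4 × 10^6/ml in PBS, fixed in 1% formaldehyde for 10 min at RT and quenched with 125 mM glycine. They were lysed in 1% SDS FA buffer. Sheared chromatin was diluted to 0.1% SDS and immunoprecipitated overnight at 4°C with anti-WDR5 (D9E1I or 429A) or IgG on BSA-blocked protein-A agarose. Peaks were compared by normalized average read counts.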

[7] = tested on: p53 and p21 protein levels in MV4:11 cells; assay: p53/p21 induction western blot; assay type: cell-based, human; conditions: MV4:11, 30 µM OICR-9429
Procedure, shortened: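 Treatment lasted 24 h with test compound or its negative control, at 2 μM in MV4:11 and 3 μM in Molm13. Comparators were 2 μM Nutlin-3 or 0.1% DMSO. Four million cells were PBS-washed and lysed 10 min on ice in Kischkel buffer. p53 and p21 were detected by western blot, with histone H3 as loading control.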

[8] = tested on: ribosome protein gene expression in MV4:11 cells; assay: RT-qPCR quantification of RPG mRNA expression; assay type: cell-based, human; conditions: MV4:11, three days, 50 µM OICR-9429 (adjusted to relative GI50)
Procedure, shortened: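 Cells were lysed in Trizol and total RNA isolated on columns with DNase digestion. 1 μg RNA was reverse transcribed with MuLV reverse transcriptase in 20 μl, then diluted three-fold in nuclease-free water before qPCR.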

[9] = tested on: p53 turnover in MV4:11 cells; assay: Cycloheximide; assay type: cell-based, human; conditions: MV4:11, 2 μM, 24 h before CHX
Procedure, shortened: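 Before the cycloheximide chase, MV4:11 cells were pretreated 24 h with 2 μM test compound, 2 μM Nutlin-3 as comparator, or DMSO only. p53 was then followed by immunoblot.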

Compound	GI50 (HL60 cells)	GI50 (K562 cells)	GI50 (THP-1 cells)	GI50 (HEL cells)	GI50 (NOMO-1 cells)	GI50 (SET-2 cells)	GI50 (MA93 cells)	GI50 (MA93 FLT3-ITD cells)	GI50 (MA93 Ras cells)	GI50 (RN2 cells)	GI50 (MV4:11 cells)	GI50 (Molm13 cells)	further results
COc1cc(CNC(=O)c2ccc(F)c(CNC3=NCCN3)c2)cc(OC)c1 [Compound C3, 3-(((4,5-dihydro-1H-imidazol-2-yl)amino)methyl)-N-(3,5-dimethoxybenzyl)-4-fluorobenzamide]	> 50 µM	> 50 µM	> 50 µM	> 50 µM	> 50 µM	> 50 µM	22.1 ± 3.6 µM	21.2 ± 2.11 µM	> 50 µM	8.65 ± 0.989 µM	–	–	increase in transcription [1]: no instances in which C3 promoted an increase in transcription; reduction in WDR5 binding at five loci (WDR5 [2]): > 10 fold; chromatin-bound WDR5 (P3 fraction) (WDR5 [3]): reduced the total amount of chromatin-bound WDR5
COc1cc(CNC(=O)c2cccc(CNC3=NCCN3)c2F)cc(OC)c1 [Compound C3nc, 3-(((4,5-dihydro-1H-imidazol-2-yl)amino)methyl)-N-(3,5-dimethoxybenzyl)-2-fluorobenzamide]	> 50 µM	> 50 µM	> 50 µM	> 50 µM	> 50 µM	> 50 µM	> 50 µM	> 50 µM	> 50 µM	> 50 µM	> 50 µM	> 50 µM	binding to WDR5 of negative control (WDR5 [4]): reduced affinity
Cc1nc(F)ccc1-c1cc(C(=O)NCc2ccc(Cl)c(Cl)c2)ccc1Cn1ccn(C)c1=N [Compound C6nc, N-(3,4-dichlorobenzyl)-3-(6-fluoro-2-methylpyridin-3-yl)-4-((2-imino-3-methyl-2,3-dihydro-1H-imidazol-1-yl)methyl)benzamide]	> 50 µM	31.7 ± 2.45 µM	> 50 µM	> 50 µM	> 50 µM	> 50 µM	30.3 ± 5.94 µM	26.2 ± 4.75 µM	> 50 µM	> 50 µM	42 ± 9.02 µM	> 50 µM	GI50 (MONO-Mac-6 cells): > 50 µM; GI50 (GDM-1 cells): > 50 µM; effect on gene expression levels [5]: no significant effect on gene expression levels; WDR5 binding events on chromatin (WDR5 [6]): little impact on WDR5 binding
CN1CCN(c2ccc(-c3cccc(CN4CCOCC4)c3)cc2NC(=O)c2c[nH]c(=O)cc2C(F)(F)F)CC1 [OICR-9429, reference compound]	–	–	–	–	–	–	–	–	–	–	31 µM	–	p53 and p21 protein induction [7]: induced both p53 and p21; transcription of RPGs [8]: selectively inhibited the transcription of WDR5-bound RPGs
COc1ccc(C2=N[C@@H](c3ccc(Cl)cc3)[C@@H](c3ccc(Cl)cc3)N2C(=O)N2CCNC(=O)C2)c(OC(C)C)c1 [nutlin-3, reference compound]	–	–	–	–	–	–	–	–	–	–	–	–	p53 turnover in CHX chase [9]: increased the stability of p53
